Data as given in ChEMBL document CHEMBL3769392, “Synthesis, antiproliferative activities, and computational evaluation of novel isocoumarin and 3,4-dihydroisocoumarin derivatives” (Eur J Med Chem, 2016).
Values after ≈ are worked out from the molar mass of the structure shown.

How the values were obtained:
[1] = tested on: U-251; experiment: Antiproliferative activity against human U251 cells after 48 hrs by SRB assay; assay type: functional; conditions: U-251, 48 h
Procedure, shortened: (§1)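 Cells kept in RPMI 1640 with 5% FBS and 1% penicillin/streptomycin at 37 °C, 5% CO2, and used at passages 5–12. Seeded at 3 to 5 x 10^4 cells/mL and exposed 48 h to 0.25, 2.5, 25 and 250 µg/mL in DMSO/RPMI (final DMSO ≤ 0.25%). Doxorubicin 0.025–25 µg/mL served as positive control. Fixed with 50% TCA at T0 and at endpoint, SRB protein read at 540 nm. Growth was T0-corrected and GI50 taken by non-linear regression.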

[2] = tested on: MCF7; experiment: Antiproliferative activity against human MCF7 cells after 48 hrs by SRB assay; assay type: functional; conditions: MCF7, 48 h; procedure, shortened: as §1
[3] = Antiproliferative activity against human NCI-ADR-RES cells after 48 hrs by SRB assay; assay type: functional; procedure, shortened: as §1
[4] = tested on: 786-0; experiment: Antiproliferative activity against human 786-0 cells after 48 hrs by SRB assay; assay type: functional; conditions: 786-0, 48 h; procedure, shortened: as §1
[5] = tested on: NCI-H460; experiment: Antiproliferative activity against human NCI-H460 cells after 48 hrs by SRB assay; assay type: functional; conditions: NCI-H460, 48 h; procedure, shortened: as §1
[6] = Antiproliferative activity against human PC3 cells after 48 hrs by SRB assay; assay type: functional; conditions: PC-3, 48 h; procedure, shortened: as §1
[7] = tested on: HT-29; experiment: Antiproliferative activity against human HT-29 cells after 48 hrs by SRB assay; assay type: functional; conditions: HT-29, 48 h; procedure, shortened: as §1
[8] = Cytotoxicity against human HaCaT cells after 48 hrs by SRB assay; assay type: cell-based; procedure, shortened: as §1
[9] = tested on: HaCaT; experiment: Selectivity index, ratio of GI50 for human HaCaT cells to GI50 for human U251 cells; assay type: functional
[10] = tested on: HaCaT; experiment: Selectivity index, ratio of GI50 for human HaCaT cells to GI50 for human MCF7 cells; assay type: functional
[11] = tested on: HaCaT; experiment: Selectivity index, ratio of GI50 for human HaCaT cells to GI50 for human NCI-ADR-RES cells; assay type: functional
[12] = tested on: HaCaT; experiment: Selectivity index, ratio of GI50 for human HaCaT cells to GI50 for human 786-0 cells; assay type: functional
[13] = tested on: NCI-H460; experiment: Selectivity index, ratio of GI50 for human HaCaT cells to GI50 for human NCI-H460 cells; assay type: functional
[14] = tested on: HaCaT; experiment: Selectivity index, ratio of GI50 for human HaCaT cells to GI50 for human PC3 cells; assay type: functional
[15] = tested on: HaCaT; experiment: Selectivity index, ratio of GI50 for human HaCaT cells to GI50 for human HT-29 cells; assay type: functional

GI50 [1]	GI50 [2]	GI50 [4]	GI50 [5]	GI50 [7]	SMILES	GI50 [3]	GI50 [6]	GI50 at 48 h [8]	RatioGI50 [9]	RatioGI50 [10]	RatioGI50 [11]	RatioGI50 [12]	RatioGI50 [13]	RatioGI50 [14]	RatioGI50 [15]
28.5 µg/mL (≈ 87.6 µM)	26.5 µg/mL (≈ 81.4 µM)	28.6 µg/mL (≈ 87.9 µM)	29.6 µg/mL (≈ 91 µM)	25.8 µg/mL (≈ 79.3 µM)	COc1ccc2cc(COCCCc3cccnc3)oc(=O)c2c1	28 µg/mL (≈ 86.1 µM)	25 µg/mL (≈ 76.8 µM)	26.2 µg/mL (≈ 80.5 µM)	0.92	0.99	0.94	0.92	0.89	1.05	1.02
26.3 µg/mL (≈ 74.4 µM)	23.8 µg/mL (≈ 67.3 µM)	28.7 µg/mL (≈ 81.2 µM)	25.2 µg/mL (≈ 71.3 µM)	25 µg/mL (≈ 70.7 µM)	COc1ccc2cc(CCCOCCCc3cccnc3)oc(=O)c2c1	19.3 µg/mL (≈ 54.6 µM)	26.3 µg/mL (≈ 74.4 µM)	27 µg/mL (≈ 76.4 µM)	1.03	1.13	1.4	0.94	1.07	1.03	1.08
19.4 µg/mL (≈ 63.7 µM)	6 µg/mL (≈ 19.7 µM)	25.5 µg/mL (≈ 83.8 µM)	32 µg/mL (≈ 105 µM)	28.3 µg/mL (≈ 93 µM)	CCCCCOCCCc1cc2ccc(OC)cc2c(=O)o1	7.4 µg/mL (≈ 24.3 µM)	8 µg/mL (≈ 26.3 µM)	5.5 µg/mL (≈ 18.1 µM)	0.28	0.92	0.74	0.22	0.17	0.69	0.19
43.3 µg/mL (≈ 110 µM)	45.7 µg/mL (≈ 116 µM)	51.1 µg/mL (≈ 130 µM)	≥ 250 µg/mL	≥ 250 µg/mL	COc1ccc2cc(CCCSc3nnnn3-c3ccccc3)oc(=O)c2c1	≥ 250 µg/mL	144 µg/mL (≈ 366 µM)	≥ 250 µg/mL	>5.77	>5.47		>4.89		>1.73	
167 µg/mL (≈ 811 µM)	32.6 µg/mL (≈ 158 µM)	37.6 µg/mL (≈ 182 µM)	93.2 µg/mL (≈ 452 µM)	80.3 µg/mL (≈ 389 µM)	COc1ccc2cc(CO)oc(=O)c2c1	160 µg/mL (≈ 778 µM)	49.2 µg/mL (≈ 239 µM)	134 µg/mL (≈ 652 µM)	0.8	4.12	0.84	3.57	1.44	2.73	1.67
≥ 250 µg/mL	89.3 µg/mL (≈ 507 µM)	≥ 250 µg/mL	≥ 250 µg/mL	168 µg/mL (≈ 956 µM)	O=c1oc(CO)cc2ccccc12	≥ 250 µg/mL	118 µg/mL (≈ 669 µM)	222 µg/mL (≈ 1260 µM)		2.49				1.88	1.32
67.4 µg/mL (≈ 186 µM)	75.2 µg/mL (≈ 208 µM)	224 µg/mL (≈ 619 µM)	≥ 250 µg/mL	≥ 250 µg/mL	COc1ccc2cc(CCCn3nnnc3-c3ccccc3)oc(=O)c2c1	≥ 250 µg/mL	180 µg/mL (≈ 496 µM)	≥ 250 µg/mL	>3.71	>3.32		>1.12		>1.39	
28.9 µg/mL (≈ 123 µM)	25.8 µg/mL (≈ 110 µM)	26.9 µg/mL (≈ 115 µM)	29.1 µg/mL (≈ 124 µM)	29.1 µg/mL (≈ 124 µM)	COc1ccc2cc(CCCO)oc(=O)c2c1	28.1 µg/mL (≈ 120 µM)	25.9 µg/mL (≈ 111 µM)	29 µg/mL (≈ 124 µM)	1	1.12	1.03	1.08	1	1.12	1
32.2 µg/mL (≈ 105 µM)	32.3 µg/mL (≈ 105 µM)	31.9 µg/mL (≈ 104 µM)	33.7 µg/mL (≈ 110 µM)	43.5 µg/mL (≈ 142 µM)	CCCCCOCCCC1Cc2ccc(OC)cc2C(=O)O1 (racemic)	42.3 µg/mL (≈ 138 µM)	29.5 µg/mL (≈ 96.3 µM)	32.3 µg/mL (≈ 105 µM)	1	1	0.76	1.01	0.96	1.09	0.74
≥ 250 µg/mL	250 µg/mL (≈ 1200 µM)	≥ 250 µg/mL	≥ 250 µg/mL	≥ 250 µg/mL	COc1ccc2c(c1)C(=O)OC(CO)C2 (racemic)	≥ 250 µg/mL	175 µg/mL (≈ 842 µM)	≥ 250 µg/mL		>1				>1.43	
≥ 250 µg/mL	18.6 µg/mL (≈ 46.9 µM)	≥ 250 µg/mL	≥ 250 µg/mL	13.7 µg/mL (≈ 34.6 µM)	COc1ccc2c(c1)C(=O)OC(CCCSc1nnnn1-c1ccccc1)C2 (racemic)	132 µg/mL (≈ 333 µM)	45.1 µg/mL (≈ 114 µM)	≥ 250 µg/mL		>13.44	>1.89			>5.54	>18.25
226 µg/mL (≈ 621 µM)	28.2 µg/mL (≈ 77.4 µM)	≥ 250 µg/mL	211 µg/mL (≈ 578 µM)	31.2 µg/mL (≈ 85.6 µM)	COc1ccc2c(c1)C(=O)OC(CCCn1nnnc1-c1ccccc1)C2 (racemic)	142 µg/mL (≈ 390 µM)	23.9 µg/mL (≈ 65.6 µM)	≥ 250 µg/mL	>2.29	>8.87	>1.76		>1.19	> 10.5	>8.01
≥ 250 µg/mL	0.66 µg/mL (≈ 3.7 µM)	≥ 250 µg/mL	≥ 250 µg/mL	≥ 250 µg/mL	O=C1OC(CO)Cc2ccccc21 (racemic)	≥ 250 µg/mL	≥ 250 µg/mL	≥ 250 µg/mL		>378.79					
135 µg/mL (≈ 571 µM)	80.8 µg/mL (≈ 342 µM)	102 µg/mL (≈ 430 µM)	136 µg/mL (≈ 574 µM)	132 µg/mL (≈ 559 µM)	COc1ccc2c(c1)C(=O)OC(CCCO)C2 (racemic)	93.3 µg/mL (≈ 395 µM)	70.7 µg/mL (≈ 299 µM)	130 µg/mL (≈ 551 µM)	0.97	1.12	1.4	1.28	0.96	1.84	0.99
< 0.025 µg/mL	< 0.025 µg/mL	0.025 µg/mL (≈ 0.046 µM)	< 0.025 µg/mL	0.13 µg/mL (≈ 0.239 µM)	COc1cccc2c1C(=O)c1c(O)c3c(c(O)c1C2=O)C[C@@](O)(C(=O)CO)C[C@@H]3O[C@H]1C[C@H](N)[C@H](O)[C@H](C)O1 [DOXORUBICIN]	0.14 µg/mL (≈ 0.258 µM)	0.085 µg/mL (≈ 0.156 µM)	< 0.025 µg/mL							
